Laboratory results: ChEMBL document CHEMBL3272275, “Synthesis and antiinflammatory activity of some 1,2,3- and 1,2,4-triazolepropionic acids” (J Med Chem, 1978)

Tests used:
Rattus norvegicus [1] = test: Antiinflammatory activity against carrageenan/Evans blue dye-induced pleural effusion rat model assessed as reduction in pleural fluid volume at 0.4 mmol/kg, po administered 1 hr prior challenge measured 6 hrs post challenge relative to phenylbutazone; format: functional
Rattus norvegicus [2] = test: Antiinflammatory activity in Freund's adjuvant-induced Lewis rat arthritis model assessed as reduction of paw volume at 0.2 mmol/kg, po qd administered on day 0 to day 21 of adjuvant challenge measured on day 7 by plethysmometry relative to control; format: functional; set-up: scale not given: the % may be the effect or the level left
Rattus norvegicus [3] = test: Antiinflammatory activity against carrageenan/Evans blue dye-induced pleural effusion rat model assessed as reduction in pleural fluid volume at 0.4 mmol/kg, po administered 1 hr prior challenge measured 6 hrs post challenge relative to control; format: functional; set-up: scale not given: the % may be the effect or the level left
Summary of the method: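 Oral dosing at 0.4 mmol/kg to groups of six rats, 1 h before intrapleural carrageenan plus Evans blue dye. Rats killed 6 h after the irritants and pleural fluid volume measured. Value is percent reduction in fluid volume relative to untreated controls.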

Rattus norvegicus [4] = test: Antiinflammatory activity in Freund's adjuvant-induced Lewis rat arthritis model assessed as reduction of paw volume at 0.2 mmol/kg, po qd administered on day 0 to day 21 of adjuvant challenge measured on day 21 by plethysmometry relative to control; format: functional; set-up: scale not given: the % may be the effect or the level left
Summary of the method: (§1)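 Male Lewis rats (125-150 g) given an intradermal injection of 0.05 mL of 0.65% Mycobacterium tuberculosis suspension in Freund's adjuvant into the right hind plantar surface on day 0. Negative controls received mineral oil only. Dosing once daily by gavage, groups of six, days 0-21. Injected and uninjected hind-foot volume change over days 0-21 measured plethysmographically. Value is percent reduction relative to controls.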

Rattus norvegicus [5] = test: […] in Freund's adjuvant-induced Lewis rat arthritis model assessed as reduction of uninjected paw volume at 0.2 mmol/kg, po qd administered on day 0 to day 21 of adjuvant challenge measured on day 21 by plethysmometry relative to control; format: organism-based; set-up: scale not given: the % may be the effect or the level left; conditions: in vivo; summary of the method: as §1
Rattus norvegicus [6] = test: […] in Freund's adjuvant-induced Lewis rat arthritis model assessed as reduction of uninjected paw volume at 72 mg/kg, po qd administered on day 0 to day 21 of adjuvant challenge measured on day 21 by plethysmometry relative to control; format: organism-based; set-up: dose 72 mg/kg, route oral; scale not given: the % may be the effect or the level left; conditions: in vivo; summary of the method: as §1
Rattus norvegicus [7] = test: Antiinflammatory activity in Freund's adjuvant-induced Lewis rat arthritis model assessed as reduction of paw volume at 72 mg/kg, po qd administered on day 0 to day 21 of adjuvant challenge measured on day 21 by plethysmometry relative to control; format: functional; set-up: scale not given: the % may be the effect or the level left; summary of the method: as §1
Rattus norvegicus [8] = test: Antiinflammatory activity in Freund's adjuvant-induced Lewis rat arthritis model assessed as reduction of paw volume at 72 mg/kg, po qd administered on day 0 to day 21 of adjuvant challenge measured on day 7 by plethysmometry relative to control; format: functional; set-up: scale not given: the % may be the effect or the level left
Rattus norvegicus [9] = test: Antiinflammatory activity against carrageenan/Evans blue dye-induced pleural effusion rat model assessed as reduction in pleural fluid volume at 0.83 mmol/kg, po administered 1 hr prior challenge measured 6 hrs post challenge relative to control; format: functional; set-up: scale not given: the % may be the effect or the level left

Row | SMILES | fold change (FC) (Rattus norvegicus [1]) | Activity (Rattus norvegicus [2]) [%] | Activity (Rattus norvegicus [3]) [%] | Activity (Rattus norvegicus [4]) [%] | Activity (Rattus norvegicus [5]) [%] | Activity (Rattus norvegicus [6]) [%] | Activity (Rattus norvegicus [7]) [%] | Activity (Rattus norvegicus [8]) [%] | Activity (Rattus norvegicus [9]) [%]
1 | O=C(O)CCn1nnc(-c2ccccc2)n1 | 0.9 |  |  |  |  |  |  |  | 
2 | O=C(O)CCn1nc(-c2ccccc2)c(-c2ccccc2)n1 |  | 21 | 26 | 23 | 34 |  |  |  | 
3 | Cc1cccc(-c2cnn(CCC(=O)O)n2)c1 |  | 13 | -1.3 | 4.5 | 9.6 |  |  |  | 
4 | Cl.O=C(O)CCn1ncc(-c2cccnc2)n1 |  |  | -1.3 |  |  |  |  |  | 
5 | Cc1nn(CCC(=O)O)nc1-c1ccccc1 |  |  | 17 |  |  |  |  |  | 
6 | O=C(O)CCCn1ncc(-c2ccccc2)n1 |  | -1.8 | 13 | 14 | 1.4 |  |  |  | 
7 | O=C(O)Cn1ncc(-c2ccccc2)n1 |  | -17 | -5 | -9 | 45 |  |  |  | 
8 | CC(=O)Nc1cccc(-c2cnn(CCC(=O)O)n2)c1 |  | 8.1 | -3.2 | -0.1 | -24 |  |  |  | 
9 | O=C(O)CCn1ncc(-c2cc(Cl)cc(Cl)c2)n1 |  | 35 | 0 | 33 | 38 |  |  |  | 
10 | O=C(O)CCn1ncc(-c2cccc(Br)c2)n1 |  | 19 | 29 | 30 | 25 |  |  |  | 
11 | O=C(O)CCn1ncc(-c2cccc(Cl)c2)n1 |  | 28 | 19 | 42 | 26 |  |  |  | 
12 | O=C(O)CCn1ncc(-c2ccccc2)n1 |  | 36 | 42 | 57 | 63 |  |  |  | 
13 | O=C(O)/C=C/c1cnn(-c2cccc(Br)c2)n1 |  | 12 | 20 | 14 | 16 |  |  |  | 
14 | O=C(O)/C=C/c1cnn(-c2cccc(Cl)c2)n1 |  |  | 18 |  |  |  |  |  | 
15 | O=C(O)/C=C/c1cnn(-c2ccccc2)n1 |  | 14 | 13 | 20 | 42 |  |  |  | 
16 | O=C(O)CCc1cnn(-c2cccc(Br)c2)n1 |  | 14 | 14 | 35 | 39 |  |  |  | 
17 | O=C(O)CCc1cnn(-c2cccc(Cl)c2)n1 |  | 13 | 33 | 32 | 11 |  |  |  | 
18 | O=C(O)CCc1cnn(-c2ccccc2)n1 |  | 9.1 | 28 | 24 | 36 |  |  |  | 
19 | O=C(O)CCn1cc(-c2cccnc2)nn1 |  | 9.3 | 5.1 | 18 | -30 |  |  |  | 
20 | CC(=O)Nc1cccc(-c2cn(CCC(=O)O)nn2)c1 |  | 1.7 | 9.9 | 20 | -19 |  |  |  | 
21 | Nc1cccc(-c2cn(CCC(=O)O)nn2)c1 |  | 2.8 | 1.4 | 14 | -6.7 |  |  |  | 
22 | CCOc1cccc(-c2cn(CCC(=O)O)nn2)c1 |  | 0.4 | 0.6 | -9 | -28 |  |  |  | 
23 | Cc1cccc(-c2cn(CCC(=O)O)nn2)c1 |  | 10 | 0 | -7.8 | 22 |  |  |  | 
24 | O=C(O)CCn1cc(-c2cccc(Br)c2)nn1 |  | 0 | 11 | 7.2 | 23 |  |  |  | 

Row | SMILES | fold change (FC) (Rattus norvegicus [1]) | Activity (Rattus norvegicus [2]) [%] | Activity (Rattus norvegicus [3]) [%] | Activity (Rattus norvegicus [4]) [%] | Activity (Rattus norvegicus [5]) [%] | Activity (Rattus norvegicus [6]) [%] | Activity (Rattus norvegicus [7]) [%] | Activity (Rattus norvegicus [8]) [%] | Activity (Rattus norvegicus [9]) [%]
25 | O=C(O)CCn1cc(-c2cccc(Cl)c2)nn1 |  | -1.1 | -1.4 | 3.5 | -8.2 |  |  |  | 
26 | O=C(O)CCn1cc(-c2cccc(F)c2)nn1 |  | -9.9 | 1.7 | -10 | 1.6 |  |  |  | 
27 | O=C(O)CCn1cc(-c2ccccc2)nn1 |  | 8.9 | 0 | 2.2 | -12 |  |  |  | 
28 | O=C(O)CCc1cn(-c2cccc(Cl)c2)nn1 |  | 10 | 10 | -4.9 | 21 |  |  |  | 
29 | O=C(O)CCc1cn(-c2cccc(F)c2)nn1 |  | 22 | -4.1 | -2.4 | -2 |  |  |  | 
30 | O=C(O)CCc1cn(-c2ccccc2)nn1 |  | 2.3 | 1.6 | -1.6 | -3.2 |  |  |  | 
31 | Cc1cccc(-c2ncn(CC(=O)O)n2)c1 |  | 0.2 | 3 | -6 | -13 |  |  |  | 
32 | Cc1cccc(-c2ncn(CCC(=O)O)n2)c1 |  | -5.1 | -3.2 | 7.1 | 50 |  |  |  | 
33 | O=C(O)CCn1cnc(-c2cccc(Br)c2)n1 |  | 6.2 | 8.9 | 0.1 | 16 |  |  |  | 
34 | O=C(O)CCn1cnc(-c2cccc(Cl)c2)n1 |  | 3 | 1.1 | 11 | 14 |  |  |  | 
35 | O=C(O)CCn1cnc(-c2ccccc2)n1 |  | 4.4 | -3.7 | 8.6 | 10 |  |  |  | 
36 | O=C(O)CCc1ncn(-c2cc(Cl)cc(Cl)c2)n1 |  | 23 | 5.2 | 30 | 71 |  |  |  | 
37 | O=C(O)CCc1ncn(-c2cccc(Cl)c2)n1 |  |  | 7.5 |  |  |  |  |  | 
38 | O=C(O)CCc1ncn(-c2ccccc2)n1 |  | 1.3 | 12 | -0.6 | -15 |  |  |  | 
39 | Cc1cccc(-c2n[nH]c(CCC(=O)O)n2)c1 |  |  | -3 |  |  |  |  |  | 
40 | O=C(O)CCc1nc(-c2cccc(Br)c2)n[nH]1 |  | -13 | -9 | -1.2 | 30 |  |  |  | 
41 | O=C(O)CCc1nc(-c2cccc(Cl)c2)n[nH]1 |  | 3 | 2.9 | 3 | 3 |  |  |  | 
42 | O=C(O)CCc1nc(-c2ccccc2)n[nH]1 |  | 9.1 | -1.7 | 4.2 | 30 |  |  |  | 
43 | CC(=O)c1nn(CCC(=O)O)nc1-c1ccccc1 |  | 13 | 2.6 | -8 | -30 |  |  |  | 
44 | CN(C)c1nn(CCC(=O)[O-])nc1-c1ccccc1.[Na+] |  |  | 0 |  |  |  |  |  | 
45 | O=C(O)CCn1nncc1-c1ccccc1 |  |  | 5 |  |  |  |  |  | 
46 | O=C(O)CCc1nnn(-c2cccc(Br)c2)n1 |  | 17 | 21 | 34 | 22 |  |  |  | 
47 | CC(=O)Oc1ccccc1C(=O)O [ASPIRIN] |  |  |  |  |  | -11 | 5 | 37 | 29
48 | CCCCC1C(=O)N(c2ccccc2)N(c2ccccc2)C1=O [PHENYLBUTAZONE] |  | 33 | 28 | 39 | 36 |  |  |  | 
